Legend:
[1] = Cytotoxicity against human HepG2.2.15 cells assessed as cell death after 9 days by MTT assay; type: cell-based, HepG2 2.2.15
Method in brief: (§1)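 HepG2.2.15 cells (MEM, 10% FBS, 380 µg/ml G418, 37 °C, 5% CO2) seeded at 1×10^5 cells/ml, cultured 24 h, then exposed to various drug concentrations; drug-containing medium renewed every 3 d. OD read at 450 nm after 9 days; percent cell death calculated; CC50 = concentration killing 50% of cells. Means of at least two experiments.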

[2] = system: Hepatitis B virus; assay: Antiviral activity against Hepatitis B virus infected in human HepG2.2.15 cells assessed as inhibition of HBsAg secretion by ELISA; type: functional, organism-based; settings: HepG2 2.2.15
Method in brief: (§2)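 HepG2.2.15 cells (MEM, 10% FBS, 380 µg/ml G418) seeded at 1×10^5 cells/ml, held 24 h at 37 °C, then treated with various drug concentrations; medium with drug renewed every 3 d for up to 9 d. Culture medium sampled on days 3, 6 and 9, stored at -20 °C, and assayed for secreted antigen. Lamivudine as positive control; IC50 = 50% inhibition of secretion; means of at least two experiments.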

[3] = Selectivity index, ratio of CC50 for human HepG2.2.15 cells to IC50 for Hepatitis B virus infected in human HepG2.2.15 cells assessed as inhibition of HBsAg secretion; type: functional
Method in brief: (§3)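 Selectivity index computed as CC50/IC50, with CC50 from cell death of HepG2.2.15 cells after 9 days of treatment (OD 450 nm) and IC50 from 50% inhibition of HBeAg or HBsAg secretion in the same cells; medium with drug renewed every 3 d.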

[4] = system: Hepatitis B virus; assay: Antiviral activity against Hepatitis B virus infected in human HepG2.2.15 cells assessed as inhibition of HBeAg secretion by ELISA; type: functional, organism-based; settings: HepG2 2.2.15; method in brief: as §2
[5] = Selectivity index, ratio of CC50 for human HepG2.2.15 cells to IC50 for Hepatitis B virus infected in human HepG2.2.15 cells assessed as inhibition of HBeAg secretion; type: functional; method in brief: as §3
[6] = system: Hepatitis B virus; assay: Antiviral activity against Hepatitis B virus infected in human HepG2.2.15 cells assessed as inhibition of HBsAg secretion at 300 uM after 3 days by ELISA; type: functional; settings: HepG2 2.2.15, 72 h; method in brief: as §2
[7] = system: Hepatitis B virus; assay: Antiviral activity against Hepatitis B virus infected in human HepG2.2.15 cells assessed as inhibition of HBsAg secretion at 150 uM after 3 days by ELISA; type: functional; settings: HepG2 2.2.15, 72 h; method in brief: as §2
[8] = system: Hepatitis B virus; assay: Antiviral activity against Hepatitis B virus infected in human HepG2.2.15 cells assessed as inhibition of HBsAg secretion at 75 uM after 3 days by ELISA; type: functional; settings: HepG2 2.2.15, 72 h; method in brief: as §2
[9] = system: Hepatitis B virus; assay: Antiviral activity against Hepatitis B virus infected in human HepG2.2.15 cells assessed as inhibition of HBsAg secretion at 37.5 uM after 3 days by ELISA; type: functional; settings: HepG2 2.2.15, 72 h; method in brief: as §2
[10] = system: Hepatitis B virus; assay: Antiviral activity against Hepatitis B virus infected in human HepG2.2.15 cells assessed as inhibition of HBsAg secretion at 300 uM after 6 days by ELISA; type: functional; settings: HepG2 2.2.15, 144 h; method in brief: as §2
[11] = system: Hepatitis B virus; assay: Antiviral activity against Hepatitis B virus infected in human HepG2.2.15 cells assessed as inhibition of HBsAg secretion at 150 uM after 6 days by ELISA; type: functional; settings: HepG2 2.2.15, 144 h; method in brief: as §2
[12] = system: Hepatitis B virus; assay: Antiviral activity against Hepatitis B virus infected in human HepG2.2.15 cells assessed as inhibition of HBsAg secretion at 75 uM after 6 days by ELISA; type: functional; settings: HepG2 2.2.15, 144 h; method in brief: as §2
[13] = system: Hepatitis B virus; assay: Antiviral activity against Hepatitis B virus infected in human HepG2.2.15 cells assessed as inhibition of HBsAg secretion at 37.5 uM after 6 days by ELISA; type: functional; settings: HepG2 2.2.15, 144 h; method in brief: as §2
[14] = system: Hepatitis B virus; assay: Antiviral activity against Hepatitis B virus infected in human HepG2.2.15 cells assessed as inhibition of HBsAg secretion at 300 uM after 9 days by ELISA; type: functional; settings: HepG2 2.2.15, 216 h; method in brief: as §2
[15] = system: Hepatitis B virus; assay: Antiviral activity against Hepatitis B virus infected in human HepG2.2.15 cells assessed as inhibition of HBsAg secretion at 150 uM after 9 days by ELISA; type: functional; settings: HepG2 2.2.15, 216 h; method in brief: as §2
[16] = system: Hepatitis B virus; assay: Antiviral activity against Hepatitis B virus infected in human HepG2.2.15 cells assessed as inhibition of HBsAg secretion at 75 uM after 9 days by ELISA; type: functional; settings: HepG2 2.2.15, 216 h; method in brief: as §2
[17] = system: Hepatitis B virus; assay: Antiviral activity against Hepatitis B virus infected in human HepG2.2.15 cells assessed as inhibition of HBsAg secretion at 37.5 uM after 9 days by ELISA; type: functional; settings: HepG2 2.2.15, 216 h; method in brief: as §2
[18] = system: Hepatitis B virus; assay: Antiviral activity against Hepatitis B virus infected in human HepG2.2.15 cells assessed as cell survival at 300 uM after 9 days (reference value: 100%); type: functional; settings: HepG2 2.2.15, 216 h; method in brief: as §1
[19] = system: Hepatitis B virus; assay: Antiviral activity against Hepatitis B virus infected in human HepG2.2.15 cells assessed as cell survival at 150 uM after 9 days (reference value: 100%); type: functional; settings: HepG2 2.2.15, 216 h; method in brief: as §1
[20] = system: Hepatitis B virus; assay: Antiviral activity against Hepatitis B virus infected in human HepG2.2.15 cells assessed as cell survival at 75 uM after 9 days (reference value: 100%); type: functional; settings: HepG2 2.2.15, 216 h; method in brief: as §1
[21] = system: Hepatitis B virus; assay: Antiviral activity against Hepatitis B virus infected in human HepG2.2.15 cells assessed as cell survival at 37.5 uM after 9 days (reference value: 100%); type: functional; settings: HepG2 2.2.15, 216 h; method in brief: as §1
[22] = system: Hepatitis B virus; assay: Antiviral activity against Hepatitis B virus infected in human HepG2.2.15 cells assessed as inhibition of HBeAg secretion at 300 uM after 3 days by ELISA; type: functional; settings: HepG2 2.2.15, 72 h; method in brief: as §2
[23] = system: Hepatitis B virus; assay: Antiviral activity against Hepatitis B virus infected in human HepG2.2.15 cells assessed as inhibition of HBeAg secretion at 150 uM after 3 days by ELISA; type: functional; settings: HepG2 2.2.15, 72 h; method in brief: as §2
[24] = system: Hepatitis B virus; assay: Antiviral activity against Hepatitis B virus infected in human HepG2.2.15 cells assessed as inhibition of HBeAg secretion at 75 uM after 3 days by ELISA; type: functional; settings: HepG2 2.2.15, 72 h; method in brief: as §2
[25] = system: Hepatitis B virus; assay: Antiviral activity against Hepatitis B virus infected in human HepG2.2.15 cells assessed as inhibition of HBeAg secretion at 37.5 uM after 3 days by ELISA; type: functional; settings: HepG2 2.2.15, 72 h; method in brief: as §2
[26] = system: Hepatitis B virus; assay: Antiviral activity against Hepatitis B virus infected in human HepG2.2.15 cells assessed as inhibition of HBeAg secretion at 300 uM after 6 days by ELISA; type: functional; settings: HepG2 2.2.15, 144 h; method in brief: as §2
[27] = system: Hepatitis B virus; assay: Antiviral activity against Hepatitis B virus infected in human HepG2.2.15 cells assessed as inhibition of HBeAg secretion at 150 uM after 6 days by ELISA; type: functional; settings: HepG2 2.2.15, 144 h; method in brief: as §2
[28] = system: Hepatitis B virus; assay: Antiviral activity against Hepatitis B virus infected in human HepG2.2.15 cells assessed as inhibition of HBeAg secretion at 75 uM after 6 days by ELISA; type: functional; settings: HepG2 2.2.15, 144 h; method in brief: as §2
[29] = system: Hepatitis B virus; assay: Antiviral activity against Hepatitis B virus infected in human HepG2.2.15 cells assessed as inhibition of HBeAg secretion at 37.5 uM after 6 days by ELISA; type: functional; settings: HepG2 2.2.15, 144 h; method in brief: as §2
[30] = system: Hepatitis B virus; assay: Antiviral activity against Hepatitis B virus infected in human HepG2.2.15 cells assessed as inhibition of HBeAg secretion at 300 uM after 9 days by ELISA; type: functional; settings: HepG2 2.2.15, 216 h; method in brief: as §2
[31] = system: Hepatitis B virus; assay: Antiviral activity against Hepatitis B virus infected in human HepG2.2.15 cells assessed as inhibition of HBeAg secretion at 150 uM after 9 days by ELISA; type: functional; settings: HepG2 2.2.15, 216 h; method in brief: as §2
[32] = system: Hepatitis B virus; assay: Antiviral activity against Hepatitis B virus infected in human HepG2.2.15 cells assessed as inhibition of HBeAg secretion at 75 uM after 9 days by ELISA; type: functional; settings: HepG2 2.2.15, 216 h; method in brief: as §2
[33] = system: Hepatitis B virus; assay: Antiviral activity against Hepatitis B virus infected in human HepG2.2.15 cells assessed as inhibition of HBeAg secretion at 37.5 uM after 9 days by ELISA; type: functional; settings: HepG2 2.2.15, 216 h; method in brief: as §2

Structure (SMILES): COc1cc(/C=C/C(=O)O/N=C/c2ccco2)cc(OC)c1OC
- CC50 at 216 h [1]: 1050 µM
- IC50 [2]: 173 µM
- Ratio CC50/IC50 [3]: 6.06
- IC50 [4]: 190 µM
- Ratio CC50/IC50 [5]: 5.54
- inhibition at 300 µM [6]: 36.7%
- inhibition at 150 µM [7]: 23.7%
- inhibition at 75 µM [8]: 16.2%
- inhibition at 37.5 µM [9]: 8.45%
- inhibition at 300 µM [10]: 50.1%
- inhibition at 150 µM [11]: 36.4%
- inhibition at 75 µM [12]: 28.9%
- inhibition at 37.5 µM [13]: 15.2%
- inhibition at 300 µM [14]: 60.8%
- inhibition at 150 µM [15]: 47.1%
- inhibition at 75 µM [16]: 36%
- inhibition at 37.5 µM [17]: 15.8%
- viability at 300 µM [18]: 76.1%
- viability at 150 µM [19]: 93.2%
- viability at 75 µM [20]: 127%
- viability at 37.5 µM [21]: 133%
- inhibition at 300 µM [22]: 29.2%
- inhibition at 150 µM [23]: 22.6%
- inhibition at 75 µM [24]: 13.2%
- inhibition at 37.5 µM [25]: 5.59%
- inhibition at 300 µM [26]: 42.6%
- inhibition at 150 µM [27]: 34.3%
- inhibition at 75 µM [28]: 25.8%
- inhibition at 37.5 µM [29]: 17.9%
- inhibition at 300 µM [30]: 58%
- inhibition at 150 µM [31]: 45.1%
- inhibition at 75 µM [32]: 35.6%
- inhibition at 37.5 µM [33]: 25.4%

Structure (SMILES): O=C(/C=C/c1ccc2c(c1)OCO2)O/N=C/c1cccs1
- CC50 at 216 h [1]: 266 µM
- IC50 [2]: 75.8 µM
- Ratio CC50/IC50 [3]: 3.51
- IC50 [4]: 118 µM
- Ratio CC50/IC50 [5]: 2.26
- inhibition at 300 µM [6]: 58.3%
- inhibition at 150 µM [7]: 46.3%
- inhibition at 75 µM [8]: 32.1%
- inhibition at 37.5 µM [9]: 20.4%
- inhibition at 300 µM [10]: 87.5%
- inhibition at 150 µM [11]: 63.2%
- inhibition at 75 µM [12]: 45.4%
- inhibition at 37.5 µM [13]: 29.6%
- inhibition at 300 µM [14]: 88.1%
- inhibition at 150 µM [15]: 63.1%
- inhibition at 75 µM [16]: 52%
- inhibition at 37.5 µM [17]: 29.7%
- viability at 300 µM [18]: 79.4%
- viability at 150 µM [19]: 92.2%
- viability at 75 µM [20]: 105%
- viability at 37.5 µM [21]: 112%
- inhibition at 300 µM [22]: 51.3%
- inhibition at 150 µM [23]: 33.5%
- inhibition at 75 µM [24]: 25.7%
- inhibition at 37.5 µM [25]: 15.9%
- inhibition at 300 µM [26]: 63.2%
- inhibition at 150 µM [27]: 46.1%
- inhibition at 75 µM [28]: 32%
- inhibition at 37.5 µM [29]: 20.6%
- inhibition at 300 µM [30]: 71.6%
- inhibition at 150 µM [31]: 51.5%
- inhibition at 75 µM [32]: 42.9%
- inhibition at 37.5 µM [33]: 25.4%

Reference: ChEMBL document CHEMBL3576819, “Design, synthesis, biological evaluation and molecular docking studies of phenylpropanoid derivatives as potent anti-hepatitis B virus agents” (Eur J Med Chem, 2015)
